Where only a bound is given, the exact number is not on record here.

One data set has as its target T1, Protein-lysine 6-oxidase (Bos taurus, UniProt P33072).
T1 sequence (P33072 whole entry): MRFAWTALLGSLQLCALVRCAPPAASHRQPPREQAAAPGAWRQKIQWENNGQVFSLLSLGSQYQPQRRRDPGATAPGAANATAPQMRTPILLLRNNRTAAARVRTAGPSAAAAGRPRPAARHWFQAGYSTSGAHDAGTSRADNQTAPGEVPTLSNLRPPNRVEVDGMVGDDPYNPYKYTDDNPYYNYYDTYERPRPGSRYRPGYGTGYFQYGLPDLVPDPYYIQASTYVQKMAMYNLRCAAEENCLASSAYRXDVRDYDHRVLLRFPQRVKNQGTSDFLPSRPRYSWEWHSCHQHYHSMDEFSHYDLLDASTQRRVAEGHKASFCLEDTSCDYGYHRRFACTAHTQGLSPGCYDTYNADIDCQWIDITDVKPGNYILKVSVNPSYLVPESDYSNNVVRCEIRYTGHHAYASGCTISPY
As to the kind of experiment: Inhibition of LOX in bovine aorta using putrescine as substrate preincubated with enzyme for 30 mins followed by substrate addition and measured every 2.5 mins for 30 mins by Amplex-Red oxidation assay. It is filed as tissue-based. As to conditions: read-out: pIC50 (converted). In a few lines: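 LOX extracted from calf aorta after PBS washing with 4 M urea/50 mM borate pH 8.2, concentrated on 10 kDa filters into 1.2 M urea/borate with protease inhibitors. Preincubated 30 min at 37 °C with compound, then Amplex Red/HRP with 10 mM putrescine; fluorescence read every 2.5 min for 30 min.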

The target in another data set is T2, Lysyl oxidase homolog 2 (Homo sapiens, UniProt Q9Y4K0).
T2 sequence (Q9Y4K0 whole entry): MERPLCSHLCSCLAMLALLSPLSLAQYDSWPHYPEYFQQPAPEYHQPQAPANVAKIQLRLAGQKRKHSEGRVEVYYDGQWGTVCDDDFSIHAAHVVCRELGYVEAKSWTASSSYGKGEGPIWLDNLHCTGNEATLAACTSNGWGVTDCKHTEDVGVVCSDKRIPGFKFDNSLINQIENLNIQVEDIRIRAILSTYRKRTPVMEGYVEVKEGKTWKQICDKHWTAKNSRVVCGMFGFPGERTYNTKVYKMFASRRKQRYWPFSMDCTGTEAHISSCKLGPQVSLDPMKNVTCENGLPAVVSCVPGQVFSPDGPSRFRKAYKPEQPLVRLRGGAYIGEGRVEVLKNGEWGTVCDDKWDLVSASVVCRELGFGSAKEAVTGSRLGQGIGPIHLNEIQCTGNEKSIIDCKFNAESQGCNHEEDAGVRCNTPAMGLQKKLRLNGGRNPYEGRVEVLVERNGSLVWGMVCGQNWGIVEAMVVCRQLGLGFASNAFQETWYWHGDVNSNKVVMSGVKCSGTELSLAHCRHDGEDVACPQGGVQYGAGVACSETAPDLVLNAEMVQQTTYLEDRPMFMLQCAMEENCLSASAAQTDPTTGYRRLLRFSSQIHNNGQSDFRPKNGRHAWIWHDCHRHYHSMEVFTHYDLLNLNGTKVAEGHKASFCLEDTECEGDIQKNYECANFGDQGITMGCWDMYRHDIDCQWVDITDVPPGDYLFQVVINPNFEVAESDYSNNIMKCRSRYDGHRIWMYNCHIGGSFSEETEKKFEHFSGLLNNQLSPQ
The data set is described as follows: Inhibition of recombinant human C-terminal His-tagged […] (1-774 residues) expressed in mouse myeloma cells using putrescine as substrate preincubated with enzyme for 30 mins followed by substrate addition and measured every 2.5 mins for 30 mins by Amplex-Red oxidation assay. The settings on record: read-out: pIC50 (converted). A digest of the protocol:
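LOXL2 enzyme preincubated with compound for 30 min at 37 °C, then Amplex Red (120 µM) / HRP (1.5 U/mL) mix containing 5 mM putrescine added. Buffer: 1.2 M urea, 50 mM sodium borate, pH 8.2. H2O2 fluorescence (ex 565/em 590) read every 2.5 min for 30 min at 37 °C; BAPN 100 µM as positive control; n≥2.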

In data set [1] the target is T3, Amine oxidase [copper-containing] 3 (Homo sapiens, UniProt Q16853).
T3 sequence (Q16853 whole entry): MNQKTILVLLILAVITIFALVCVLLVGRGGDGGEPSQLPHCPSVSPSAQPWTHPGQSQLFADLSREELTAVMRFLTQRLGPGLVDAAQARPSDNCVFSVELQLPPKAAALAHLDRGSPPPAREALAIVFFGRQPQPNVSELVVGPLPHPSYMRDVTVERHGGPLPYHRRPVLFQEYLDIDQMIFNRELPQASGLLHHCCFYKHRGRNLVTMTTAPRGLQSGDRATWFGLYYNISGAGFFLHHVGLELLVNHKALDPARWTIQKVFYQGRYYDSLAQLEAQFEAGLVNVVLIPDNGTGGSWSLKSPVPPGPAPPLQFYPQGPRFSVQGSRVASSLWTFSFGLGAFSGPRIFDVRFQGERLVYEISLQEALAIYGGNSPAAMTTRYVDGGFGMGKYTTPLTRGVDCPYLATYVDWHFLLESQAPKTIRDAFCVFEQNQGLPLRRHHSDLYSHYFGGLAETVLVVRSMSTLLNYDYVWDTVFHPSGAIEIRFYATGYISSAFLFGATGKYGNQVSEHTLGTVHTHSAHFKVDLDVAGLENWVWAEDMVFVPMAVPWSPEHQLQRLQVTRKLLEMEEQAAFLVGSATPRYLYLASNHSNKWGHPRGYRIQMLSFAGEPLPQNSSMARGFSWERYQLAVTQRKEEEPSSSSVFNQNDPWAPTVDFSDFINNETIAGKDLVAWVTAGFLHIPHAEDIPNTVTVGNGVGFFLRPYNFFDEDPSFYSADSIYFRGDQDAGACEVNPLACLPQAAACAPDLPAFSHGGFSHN
As to the kind of experiment: Inhibition of recombinant human SSAO using benzylamine as substrate preincubated with enzyme for 30 mins followed by substrate addition and measured every 2.5 mins for 30 mins by Amplex-Red oxidation assay. As to conditions: read-out: pIC50 (converted).

Data set [2] concerns the target T3, Amine oxidase [copper-containing] 3. The data set is described as follows: Substrate activity at recombinant human SSAO assessed as compound oxidation by measuring oxidative turnover at 30 uM measured for 40 mins by horseradish peroxidase-coupled amplex red reagent-based fluorometric assay relative to DMSO. It is filed as ADME. A digest of the protocol:
(§1)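 Compound oxidation measured without substrate by peroxidase-coupled fluorometric read-out of resorufin formation over 40 min at 37 °C in HEPES buffer. Amplex Red 20 µM, HRP 4 U/ml, test compound at final 30 µM. Enzyme source was human recombinant SSAO or AOC4 from diluted dog serum. Benzylamine at 600 µM served as positive control. Signal is expressed relative to DMSO-only background, so a value near 1 means no turnover.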

The nature of data set [3]: Substrate activity at AOC4 in dog serum assessed as compound oxidation by measuring oxidative turnover at 30 uM measured for 40 mins by horseradish peroxidase-coupled amplex red reagent-based fluorometric assay relative to DMSO. The format is ADME, cell-free, Canis lupus familiaris. A digest of the protocol: as §1

With `C[C@H](NS(=O)(=O)c1ccc(OC/C(F)=C/CN)cc1)c1ccccc1`, the IC50 on Protein-lysine 6-oxidase was 398 nM; on Lysyl oxidase homolog 2 it was 316 nM; in data set [1], above 3160 nM.

For the compound `Cc1c(-c2cccc(S(=O)(=O)N(C)C)c2)c2cc(O)ccc2n1C/C(F)=C/CN.Cl`, the results for the IC50 at Protein-lysine 6-oxidase and on Lysyl oxidase homolog 2 were 1260 nM and 50.1 nM, respectively. For the same compound, the “fold change (FC)” value in data set [2] is given as 1; in data set [3] it was 1.1.

On to `Cc1c(-c2cccc(S(=O)(=O)N(C)C)c2)c2ccc(C(=O)N(C)C)cc2n1C/C(F)=C/CN.Cl`, for which the IC50 on Protein-lysine 6-oxidase is 794 nM; on Lysyl oxidase homolog 2 it was 63.1 nM. The “fold change (FC)” value was 1 in data set [2] and 1.1 in data set [3].

For the compound `Cc1c(-c2cccc(S(=O)(=O)N(C)C)c2)c2cc(Cl)ccc2n1C/C(F)=C/CN.Cl`, the IC50 on Protein-lysine 6-oxidase is 3160 nM; at Lysyl oxidase homolog 2, 126 nM. The “fold change (FC)” value is given as 1.2 in data set [2] and 1.1 in data set [3].

Regarding `CN(C)S(=O)(=O)c1ccc(NCc2cn(C/C(F)=C/CN)nn2)cc1.Cl`, the IC50 at Protein-lysine 6-oxidase was 501 nM; at Lysyl oxidase homolog 2 it was 20 nM. For the same compound, the “fold change (FC)” value in data set [2] was above 4.

Regarding `Cc1c(-c2ccc(S(=O)(=O)N(C)C)cc2)c2ccccc2n1C/C(F)=C/CN.Cl`, the IC50 was 3160 nM on Protein-lysine 6-oxidase and 794 nM at Lysyl oxidase homolog 2. The “fold change (FC)” value in data set [2] is reported as 2.8.

Take `Cc1c(-c2cccc(S(=O)(=O)N(C)C)c2)c2cccc(C(=O)N(C)C)c2n1C/C(F)=C/CN.Cl`: the IC50 is 20000 nM on Protein-lysine 6-oxidase and 3160 nM on Lysyl oxidase homolog 2. Further, the “fold change (FC)” value is recorded as 1.1 in data set [2] and 1.4 in data set [3].

As to `C[C@H](NS(=O)(=O)c1ccc(OC/C(F)=C\CN)cc1)c1ccccc1`, the IC50 is 2000 nM on Protein-lysine 6-oxidase, 2510 nM at Lysyl oxidase homolog 2 and 50.1 nM in data set [1].

As to `NC/C=C(\F)Cn1cc(COc2ccccc2)nn1`, the IC50 on Protein-lysine 6-oxidase is 501 nM; at Lysyl oxidase homolog 2 it was 316 nM.

With `CN(C)S(=O)(=O)c1ccc(-c2ccn(C/C(F)=C/CN)c2)cc1.Cl`, the IC50 was 794 nM on Protein-lysine 6-oxidase and 251 nM on Lysyl oxidase homolog 2. The “fold change (FC)” value in data set [2] is given as above 4.

On to `Cc1c(-c2cccc(S(=O)(=O)N(C)C)c2)c2ccc(C(=O)O)cc2n1C/C(F)=C/CN.Cl`, for which the IC50 was 15800 nM at Protein-lysine 6-oxidase and 501 nM at Lysyl oxidase homolog 2. The results for the “fold change (FC)” value in data set [2] and in data set [3] were 1.1 and 1, respectively.

As for `CC(C)(C)c1ccc(OCc2cn(C/C(F)=C/CN)nn2)cc1`, the IC50 at Protein-lysine 6-oxidase is 501 nM; on Lysyl oxidase homolog 2, 794 nM.

As to `CN(C)S(=O)(=O)c1cccc(-c2ccn(C/C(F)=C/CN)c2)c1.Cl`, the IC50 at Protein-lysine 6-oxidase was 2000 nM; on Lysyl oxidase homolog 2, 100 nM. The “fold change (FC)” value in data set [2] is given as above 4.

In the case of `CN(C)S(=O)(=O)c1ccc(Cc2cn(C/C(F)=C/CN)nn2)cc1.Cl`, the values for the IC50 on Protein-lysine 6-oxidase and at Lysyl oxidase homolog 2 were 631 nM and 12.6 nM, respectively. Besides, the “fold change (FC)” value in data set [2] is listed as above 4.

`CN(C)S(=O)(=O)c1ccc(-c2cn(C/C(F)=C/CN)nn2)cc1.Cl`: the IC50 at Protein-lysine 6-oxidase was 794 nM; at Lysyl oxidase homolog 2 it was 126 nM. The “fold change (FC)” value in data set [2] is reported as above 4.

For `Cc1c(-c2cccc(S(=O)(=O)N(C)C)c2)c2cc(NS(C)(=O)=O)ccc2n1C/C(F)=C/CN.Cl`, the IC50 on Protein-lysine 6-oxidase was 1000 nM; at Lysyl oxidase homolog 2, 20 nM. For the same compound, the “fold change (FC)” value in data set [2] is 1; in data set [3], 1.5.

Take `Cc1c(-c2cccc(S(=O)(=O)N(C)C)c2)c2cc(C(=O)N(C)C)ccc2n1C/C(F)=C/CN.Cl`: the IC50 was 1580 nM at Protein-lysine 6-oxidase and 25.1 nM on Lysyl oxidase homolog 2. Moreover, the results for the “fold change (FC)” value in data set [2] and in data set [3] were 1.2 and 1, respectively.

For `Cc1c(-c2cccc(S(=O)(=O)N(C)C)c2)c2cc(-c3nnn[nH]3)ccc2n1C/C(F)=C/CN.Cl`, the IC50 on Protein-lysine 6-oxidase was 15800 nM; on Lysyl oxidase homolog 2, 126 nM. Moreover, in data set [3], the “fold change (FC)” value amounted to 1.

Regarding `COc1ccc2c(c1)c(-c1cccc(S(=O)(=O)N(C)C)c1)c(C)n2C/C(F)=C/CN.Cl`, the figures for the IC50 on Protein-lysine 6-oxidase and at Lysyl oxidase homolog 2 were 1580 nM and 79.4 nM, respectively. In addition, the “fold change (FC)” value in data set [2] was 4.6; in data set [3], 1.6.

Turning to `Cc1c(-c2cccc(S(=O)(=O)N(C)C)c2)c2cc(S(C)(=O)=O)ccc2n1C/C(F)=C/CN.Cl`, the values for the IC50 on Protein-lysine 6-oxidase and at Lysyl oxidase homolog 2 were 398 nM and 5.01 nM, respectively. The “fold change (FC)” value in data set [2] and in data set [3] was 1.3 throughout.

For `CN(C)C(=O)c1ccc(OCc2cn(C/C(F)=C/CN)nn2)cc1`, the IC50 at Protein-lysine 6-oxidase was 3160 nM; at Lysyl oxidase homolog 2, 794 nM.

With `CS(=O)(=O)c1ccccc1OCc1cn(C/C(F)=C/CN)nn1`, the IC50 on Protein-lysine 6-oxidase is 3160 nM; on Lysyl oxidase homolog 2, 2000 nM.

In the case of `CS(=O)(=O)c1cccc(OCc2cn(C/C(F)=C/CN)nn2)c1`, the IC50 was 1000 nM at Protein-lysine 6-oxidase and 794 nM on Lysyl oxidase homolog 2.

On to `CS(=O)(=O)c1ccc(OCc2cn(C/C(F)=C/CN)nn2)cc1`, for which the IC50 on Protein-lysine 6-oxidase is 631 nM; on Lysyl oxidase homolog 2, 200 nM.

The record behind these values is ChEMBL document CHEMBL4321820, “Identification and Optimization of Mechanism-Based Fluoroallylamine Inhibitors of Lysyl Oxidase-like 2/3” (J Med Chem, 2019).
